Measured values from PMC4277744 (European journal of medicinal chemistry, 2014).
Like-named read-outs stand apart in the source and are kept apart here.

Experiments:
HeLa cell [1] = tested on: HeLa cell
[2] = Stability of ninhydrin adduct in aqueous buffer monitored by 1H NMR; type: physicochemical; conditions: after one hour, pH 8, D2O, 10 mM phosphate buffer
[3] = biological target: T1, catalytic domain of KDM4A (Homo sapiens, UniProt O75164); assay: Fluorescence-based; type: biochemical; conditions: FluoZin-3 dye measures unbound zinc; ebselen positive control
T1 sequence (O75164 142-308 limits assumed): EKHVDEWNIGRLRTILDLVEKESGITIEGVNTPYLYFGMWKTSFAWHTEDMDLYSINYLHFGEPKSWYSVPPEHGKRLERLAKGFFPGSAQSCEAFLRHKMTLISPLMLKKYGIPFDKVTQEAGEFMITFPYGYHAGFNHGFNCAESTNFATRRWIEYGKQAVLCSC

p300 CH1 (Homo sapiens) = p300 CH1 (Homo sapiens) (UniProt Q09472); conditions: cited from earlier work
Chain of p300 CH1 (Homo sapiens) (Q09472 331-417): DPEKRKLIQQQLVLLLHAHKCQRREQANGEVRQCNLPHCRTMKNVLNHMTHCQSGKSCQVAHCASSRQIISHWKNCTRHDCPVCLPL

[4] = cited from earlier work
CH1 domain of p300 = CH1 domain of p300 (Homo sapiens, UniProt Q09472); assay: Fluorescence-based assay for release of Zn; type: biochemical; conditions: high basal levels of Zn(II), poorer resolution
Chain of CH1 domain of p300 (Q09472 331-417 limits assumed): as the sequence (Q09472 331-417) above

HeLa cell [5] = assay: HeLa cell viability assay; conditions: after 48 h
[6] = biological target: HIF-1α (785-826)/p300 CH1 domain (323-423) (Homo sapiens, UniProt Q09472); assay: ELISA competition assay for disrupting HIF-1α/p300 binding; conditions: read-out: IC50, HIF-1α/p300 interaction, 1% DMSO
Chain of HIF-1α (785-826)/p300 CH1 domain (323-423) (Q09472 323-423): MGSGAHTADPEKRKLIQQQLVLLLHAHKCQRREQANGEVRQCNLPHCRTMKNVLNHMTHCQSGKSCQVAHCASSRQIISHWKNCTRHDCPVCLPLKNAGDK
Method in brief: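 Assay wells held 1% DMSO. Each determination ran in triplicate and is reported with ±SD.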

Chain of HIF-1α C-TAD (Q16665 783-826): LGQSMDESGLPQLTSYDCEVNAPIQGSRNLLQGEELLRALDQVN

O=C(NN1C(=O)c2ccccc2C1=O)c1ccccc1 [compound 21, N-(1,3-Dioxoisoindolin-2-yl)benzamide]
cytotoxicity in HeLa cell viability assay (HeLa cell [1]): not cytotoxic

O=C(NC1(O)C(=O)c2ccccc2C1=O)c1ccccn1 [compound 5, N-(2-Hydroxy-1,3-dioxo-2,3-dihydro-1H-inden-2-yl)picolinamide]
hydrolysis to picolinamide and ninhydrin 23 [2]: 80%

O=C(NC1(O)C(=O)c2ccccc2C1=O)c1cccnc1 [compound 16, N-(2-Hydroxy-1,3-dioxo-2,3-dihydro-1H-inden-2-yl)nicotinamide]
Zn(II) ion ejection from KDM4A [3]: caused Zn(II) ion loss

HIF-1α C-TAD (from UniProt Q16665)
Kd (p300 CH1 (Homo sapiens)): 0.007 µM

O=C1C=CC(=O)c2ccccc21 [compound 8, naphthoquinone]
half wave potential (E1/2) [4]: -1.03 V
Zn(II) ion release from CH1 domain of p300 (CH1 domain of p300): dose- and time-dependent increases in fluorescence
Zn(II) ion ejection from KDM4A [3]: caused Zn(II) ion loss
cytotoxicity in HeLa cell viability assay (HeLa cell [5]): significant dose-dependent cytotoxicity

c1ccc(SSc2ccccn2)nc1 [compound 13, Dipyridyldisulfide]
IC50 [6]: ~100 µM

O=C1c2ccccc2C(=O)c2ccccc21 [compound 7, anthraquinone]
half wave potential (E1/2) [4]: -1.26 V

O=C1c2ccccc2C(=O)C1(O)O [compound 23, ninhydrin]
Zn(II) ion release from CH1 domain of p300 (CH1 domain of p300): dose- and time-dependent increases in fluorescence
Zn(II) ion ejection from KDM4A [3]: caused Zn(II) ion loss
cytotoxicity in HeLa cell viability assay (HeLa cell [1]): significant dose-dependent cytotoxicity
